14 molecules from ChEMBL document CHEMBL1938344, “Antiangiogenic activity of 3,4-seco-cycloartane triterpenes from Thai Gardenia spp. and their semi-synthetic analogs” (Bioorg Med Chem Lett, 2012) can be followed below.

Activity calls are given as the source filed them. The calls are words filed in the database; no cut-off is given here.

Experiment [1] concerns Aorta. Description: Antiangiogenic activity in Wistar rat thoracic aortic rings assessed as inhibition of microvessel sprouting at 25 uM after 7 days by phase-contrst microscopy. The experiment is classed as functional. Particulars: 168 h. A digest of the protocol:
(§1)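 Thoracic aorta from six-week-old SPF male Wistar rat, everted, cut into 1-mm rings, embedded in porcine tendon collagen gel (30 min, 37 °C). Rings overlaid with RPMI 1640 plus 1% TIS+ containing compound doses or DMSO; 7 days at 37 °C, 5% CO2. Sprout length from cut end to capillary mid-point by phase-contrast microscopy; mean ± SD, n = 6.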

Experiment [2] concerns HUVEC. Briefly: Antiangiogenic activity in HUVEC assessed as inhibition of tubule formation at 5 uM after 12 hrs by inverted light microscopy. The experiment is classed as functional, cell-based. Particulars: Homo sapiens. A digest of the protocol:
(§2)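 Cells suspended in HuMedia EG2 with graded doses or DMSO vehicle, seeded onto solidified Matrigel and incubated 12 h at 37 °C, 5% CO2. Capillary-like tube length measured microscopically against vehicle control; mean ± SD, n = 5.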

In experiment [3] the test system is HUVEC. Briefly: Inhibition of VEGF-induced Akt phosphorylation in HUVEC at 2.5 to 10 uM pretreated for 60 mins prior VEGF stimulation measured after 10 mins by Western blotting. The format is cell-based. The note with it: Homo sapiens. A digest of the protocol: (§3)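 Cells pretreated 1 h with 0–10 µM compound or DMSO, then stimulated with VEGF (10 ng/mL) for 10 min, PBS-washed, lysed with M-PER, protein by microBCA. Blots probed for phospho-Erk1/2 or phospho-Akt (4 °C overnight) and total Erk1/2 or Akt (room temperature); chemiluminescent detection; mean ± SD, n = 3.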

Experiment [4] has as its system HUVEC. Description: Antiangiogenic activity in HUVEC assessed as inhibition of tubule formation after 12 hrs by inverted light microscopy. Particulars: Homo sapiens. The format is functional, cell-based. A digest of the protocol:
as §2

Experiment [5] has as its system HUVEC. Briefly: Antiangiogenic activity in HUVEC assessed as inhibition of tubule formation at 20 uM after 12 hrs by inverted light microscopy. The experiment is classed as functional, cell-based. Particulars: Homo sapiens. A digest of the protocol: as §2
The target of experiment [6] is T1, Mitogen-activated protein kinase; ERK1/ERK2 (Homo sapiens) (UniProt P27361+P28482). Briefly: Inhibition of VEGF-induced Erk1/2 phosphorylation in HUVEC pretreated for 60 mins prior VEGF stimulation measured after 10 mins by Western blotting. The format is protein assay. A digest of the protocol:
as §3

In experiment [7] the test system is HUVEC. Briefly: Antiangiogenic activity in HUVEC assessed as inhibition of VEGF-induced cell migration at 50 uM after 6 hrs by boyden chamber assay. The experiment is classed as functional, cell-based. Particulars: Homo sapiens.
Experiment [8] concerns HUVEC. Description: Antiangiogenic activity in HUVEC assessed as inhibition of cell proliferation after 72 hrs by WST-8-based spectrophotometry. The note with it: Homo sapiens. The experiment is classed as functional. A digest of the protocol:
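Cells seeded in HuMedia EG2, 24 h at 37 °C, 5% CO2, then fresh medium with graded doses or DMSO vehicle for 72 h. Proliferation read by WST-8 at 450 nm; mean ± SD, n = 5; IC50 from dose–response.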

The target of experiment [9] is T1, Mitogen-activated protein kinase; ERK1/ERK2 (Homo sapiens). Description: Inhibition of VEGF-induced Erk1/2 phosphorylation in HUVEC at 2.5 to 10 uM pretreated for 60 mins prior VEGF stimulation measured after 10 mins by Western blotting. The note with it: TDE = time-dependent effect. The experiment is classed as protein assay. A digest of the protocol: as §3

Experiment [10] deals with Aorta. Description: Antiangiogenic activity in Wistar rat thoracic aortic rings assessed as inhibition of microvessel sprouting after 7 days by phase-contrst microscopy. The experiment is classed as functional, tissue-based. A digest of the protocol:
as §1

T1 sequence (P27361 whole entry, looked up): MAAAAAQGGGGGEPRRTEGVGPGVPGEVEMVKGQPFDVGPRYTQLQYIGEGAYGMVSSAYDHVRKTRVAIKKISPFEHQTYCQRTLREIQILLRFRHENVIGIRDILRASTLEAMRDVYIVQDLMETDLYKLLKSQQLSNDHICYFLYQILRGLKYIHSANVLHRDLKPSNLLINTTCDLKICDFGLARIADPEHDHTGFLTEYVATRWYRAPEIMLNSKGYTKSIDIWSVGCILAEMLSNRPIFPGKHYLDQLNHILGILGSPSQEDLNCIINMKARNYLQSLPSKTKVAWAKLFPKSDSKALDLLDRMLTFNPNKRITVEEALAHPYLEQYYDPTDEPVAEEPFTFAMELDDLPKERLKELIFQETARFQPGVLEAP
T1 sequence (P28482 whole entry, looked up): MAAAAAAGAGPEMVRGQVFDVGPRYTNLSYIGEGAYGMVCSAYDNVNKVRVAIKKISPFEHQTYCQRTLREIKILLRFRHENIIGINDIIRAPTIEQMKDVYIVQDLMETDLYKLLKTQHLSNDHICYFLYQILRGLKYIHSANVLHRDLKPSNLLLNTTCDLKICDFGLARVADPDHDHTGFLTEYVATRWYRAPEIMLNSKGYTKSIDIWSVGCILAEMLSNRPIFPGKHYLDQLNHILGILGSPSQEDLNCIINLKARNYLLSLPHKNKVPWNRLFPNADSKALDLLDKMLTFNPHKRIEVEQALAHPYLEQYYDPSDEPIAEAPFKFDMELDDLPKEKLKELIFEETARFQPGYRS

With `C=C1C(=O)O[C@@H]2C[C@@H]3[C@]4(CC[C@]5(C)[C@@H]([C@H](C)CC/C=C(\C)C=O)CC[C@@]35C)C[C@]4(CCC(=O)Oc3ccccc3)[C@H]12`, the inhibition at 25 µM in the experiment with Aorta [1] turned out to be 10%.

On to `C=C1C(=O)O[C@@H]2C[C@@H]3[C@]4(CC[C@]5(C)[C@@H]([C@H](C)CC/C=C(\C)C=O)CC[C@@]35C)C[C@]4(CCC(=O)N[C@@H](Cc3ccccc3)C(=O)OC)[C@H]12`, for which the inhibition at 25 µM in the experiment on Aorta [1] is 10%.

On to `C=C1C(=O)O[C@@H]2C[C@@H]3[C@]4(CC[C@]5(C)[C@@H]([C@H](C)CC/C=C(\C)C=O)CC[C@@]35C)C[C@]4(CCC(=O)NC(C)(C)C)[C@H]12`, for which the inhibition at 25 µM with Aorta [1] was found to be 10%.

Regarding `C=C1C(=O)O[C@@H]2C[C@@H]3[C@]4(CC[C@]5(C)[C@@H]([C@H](C)CC/C=C(\C)C=O)CC[C@@]35C)C[C@]4(CCC(=O)NCCCC)[C@H]12`, the inhibition at 25 µM with Aorta [1] is 10%.

On to `C=C1C(=O)O[C@@H]2C[C@@H]3[C@]4(CC[C@]5(C)[C@@H]([C@H](C)CC/C=C(\C)C=O)CC[C@@]35C)C[C@]4(CCC(=O)N3C(=O)CCC3=O)[C@H]12`, for which the inhibition at 25 µM in the experiment with Aorta [1] was found to be 10%.

On to `C=C1C(=O)O[C@@H]2C[C@@H]3[C@]4(CC[C@]5(C)[C@@H]([C@H](C)CC/C=C(\C)COC(=O)c6ccccc6)CC[C@@]35C)C[C@]4(CCC(=O)OC)[C@H]12`, for which the inhibition at 25 µM with Aorta [1] was 10%.

In the case of `C=C1C(=O)O[C@@H]2C[C@@H]3[C@]4(CC[C@]5(C)[C@@H]([C@H](C)CC/C=C(\C)COC(=O)c6ccncc6)CC[C@@]35C)C[C@]4(CCC(=O)OC)[C@H]12`, in the experiment on Aorta [1], the inhibition at 25 µM came to 10%.

Regarding `C=C1C(=O)O[C@@H]2C[C@@H]3[C@]4(CC[C@]5(C)[C@@H]([C@H](C)CC/C=C(\C)COC(=O)c6ccc7ccccc7n6)CC[C@@]35C)C[C@]4(CCC(=O)OC)[C@H]12`, the inhibition at 25 µM in the experiment on Aorta [1] was 10%.

As to `C=C1C(=O)O[C@H]2C[C@@H]3[C@@]4(CC[C@]5(C)[C@H]([C@@H](C)CC/C=C(\C)C=O)CC[C@@]35C)C[C@]4(CCC(=O)OC)[C@@H]12` [CORONALOLIDE METHYL ESTER], the inhibition at 25 µM with Aorta [1] was 10%.

For the molecule `C=C1C(=O)O[C@@H]2C[C@@H]3[C@]4(CC[C@]5(C)[C@@H]([C@H](C)CC/C=C(\C)C=O)CC[C@@]35C)C[C@]4(CCC(=O)O)[C@H]12` [CORONALOLIDE], the inhibition at 25 µM with Aorta [1] was determined as 85%.

With `C=C1C(=O)O[C@@H]2C[C@@H]3[C@]4(CC[C@]5(C)[C@@H]([C@H](C)CC/C=C(\C)CO)CC[C@@]35C)C[C@]4(CCC(=O)OC)[C@H]12` [SOOTEPIN A], the inhibition at 25 µM in the experiment on Aorta [1] amounted to 10%.

On to `C=C1C(=O)O[C@@H]2C[C@@H]3[C@]4(CC[C@]5(C)[C@@H]([C@H](C)CCC=C(C)C)CC[C@@]35C)C[C@]4(CCC(=O)O)[C@H]12` [SOOTEPIN B], for which the inhibition entry in the experiment with HUVEC [2] and in the experiment on HUVEC [5] was “Active” each time. Also, the inhibition entry in the experiment with HUVEC [3] is “inactive”. In addition, the values for the IC50 in the experiment with HUVEC [4], in the experiment with HUVEC [8] and with Aorta [10] (168 h) were 11.2 µM, 1200 nM and 4.46 µM, respectively. The inhibition entry with HUVEC [4] is “Dose-dependent effect”; in [6] it was “Dose-dependent effect”; in [9], “tde”; with Aorta [10], “Dose-dependent effect”. In the experiment with HUVEC [7], the outcome was inactive. Moreover, in the experiment with HUVEC [8], the Activity entry is “Dose-dependent effect”. Besides, in the experiment with Aorta [1], the inhibition at 25 µM was 100%.

Turning to `C=C(C)[C@@H]1CC[C@@H]2[C@]3(CC[C@]4(C)[C@@H]([C@H](C)CCC=C(C)C)CC[C@@]24C)C[C@]13CCC(=O)O` [SOOTEPIN E], the inhibition at 25 µM with Aorta [1] came to 92%.

`C=C1C(=O)O[C@@H]2C[C@@H]3[C@]4(CC[C@]5(C)[C@@H]([C@H](C)CCC=C(C)C)CC[C@@]35C)C[C@]4(CCC(=O)OC)[C@H]12` [TUBIFEROLIDE METHYL ESTER]: the inhibition at 25 µM with Aorta [1] was found to be 40%.
